Screening data from PubChem.
Lipid droplet – modulators of hepatic lipid droplet formation; 0.4% of 240,000 active; inhibition, % at 6.5 µM; AML12 mouse hepatocytes, oleate lipid droplets, BODIPY imaging;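 active = lipid droplet intensity inhibited by at least 50%, with more than 500 cells counted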
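Assay system: AML12 mouse liver cells | Compound dosing: One dose, 6.5 µM compound | Read-out basis: Droplet intensity reduction, % inhibition | Measured by: Fluorescence imaging, 20x objective, two fields per well | Schedule: Overnight treatment with compound plus oleate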
TLR9-MyD88 block – inhibitors of human TLR9-MyD88 binding | Q9NR96+Q99836 | CHO BLA complementation TLR9-MyD88, CCF4 FRET ratio | inhibition, % at 4.98 µM | 0.21% of 340,000 active | AID 504734;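 active = inhibition above the mean over all tested compounds plus 3 SD, cut at about 21% in these data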;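 note: 0% = DMSO only wells and 100% = clavulanate BLA inhibitor control wells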
NOD2 RIPK2 PPI – NOD2-RIPK2 protein interaction inhibition | O43353 | CHO BLA complementation NOD2-RIPK2, CCF4 ratio | inhibition, % at 4.98 µM | 0.38% of 360,000 active | AID 624267; in the data active = inhibition above about 21%;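 note: 0% = vehicle only and 100% = reference blocker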
TLR4 MyD88 comp – blocks binding of human TLR4 to MyD88; HeLa CL3-4 TLR4/MyD88 BLA complementation, FRET ratio; inhibition, % at 8.4 µM; 0.18% of 200,000 active; in the data active = inhibition above about 25%;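 note: 0% = vehicle and 100% = reference inhibitor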
SR-BI uptake up – enhances SR-BI lipid uptake from DiI-HDL; CHO ldlA[mSR-BI] cells, DiI-HDL uptake fluorescence, 3 h; 100 = double the neutral-control signal; activation, % at 12.5 µM; 0.096% of 320,000 active; AID 504775;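 active = mean replicate activation of at least 60% and every replicate at or above 60%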;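 note: 0% = median plate neutral-control signal and 100% = twice that signal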
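Assay system: LDL receptor-deficient CHO ldlA cells overexpressing murine SR-BI / Medium: BSA-supplemented, HEPES-buffered Ham's F12, pH 7.4 / Probe or stimulus: DiI-labelled HDL at 10 µg/mL final / Timing: compound with DiI-HDL co-incubation, 3 h at 37 °C / Technique: bottom-read cell fluorescence after medium removal, ex 550/em 595 nm / Measure: HDL uptake via cellular fluorescence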
SR-BI HDL uptake – mouse SR-BI HDL lipid transfer inhibition; Q61009; ldlA[mSR-BI] CHO cells, DiI-HDL uptake fluorescence, 3 h; inhibition, % at 12.5 µM; 0.96% of 320,000 active; AID 488896;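 active = mean replicate inhibition of at least 70% and a set share of replicates each scoring 70 or more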;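 note: 0% = median of neutral control wells and 100% = median of positive control wells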
Target sequence (Q61009 whole entry, looked up): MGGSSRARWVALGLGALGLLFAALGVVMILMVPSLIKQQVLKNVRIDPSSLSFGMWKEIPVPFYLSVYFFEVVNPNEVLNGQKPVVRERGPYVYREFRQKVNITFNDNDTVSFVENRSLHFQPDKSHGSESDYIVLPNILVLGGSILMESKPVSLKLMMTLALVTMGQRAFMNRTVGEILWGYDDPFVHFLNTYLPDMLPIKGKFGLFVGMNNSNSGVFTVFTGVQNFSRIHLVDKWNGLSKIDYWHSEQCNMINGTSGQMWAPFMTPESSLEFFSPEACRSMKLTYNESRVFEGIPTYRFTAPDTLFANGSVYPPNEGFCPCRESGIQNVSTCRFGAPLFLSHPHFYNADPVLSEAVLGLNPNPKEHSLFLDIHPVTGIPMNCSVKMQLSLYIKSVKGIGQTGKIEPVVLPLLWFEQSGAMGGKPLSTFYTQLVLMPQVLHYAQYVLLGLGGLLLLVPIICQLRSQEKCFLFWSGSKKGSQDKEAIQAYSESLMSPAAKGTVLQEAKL
TLR9-MyD88 cf – TLR9-MyD88 interaction inhibition, confirmation | shares compounds with TLR9-MyD88 block | CHO TLR9/MyD88 BLA complementation, CCF4 FRET ratio | inhibition, % at 4.98 µM | 51% of 680 active | AID 540250;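 active = mean inhibition across three repeats above about 21% taken from the earlier screen, limit read from the data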;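 note: blue over green emission ratio reports constitutive TLR9 MyD88 association via BLA complementation; 0% = DMSO vehicle wells and 100% = clavulanate BLA inhibitor wells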
BLA counter-1 – non-selective beta-lactamase inhibitors in TLR9-MyD88 counter-screen; shares compounds with TLR9-MyD88 block; CHO-BLA cells, CCF4 FRET ratio, BLA reporter; inhibition, % at 4.98 µM; 7% of 680 active; AID 540251;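 active = mean inhibition above a 50% cutoff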;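 note: counterscreen of TLR9-MyD88 hits on CMV-driven BLA in CHO-K1 cells; 0% = DMSO alone and 100% = clavulanate blocking BLA; higher means less blue over green ratio so more BLA blockade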
TLR9 CHO cytotox – CHO cell toxicity counter-screen for TLR9-MyD88 inhibitors | inhibition, % at 4.98 µM | 39% of 680 active | TLR9-MyD88 CHO cells cytotoxicity, luminescence | shares compounds with TLR9-MyD88 block | AID 588336; in the data active = inhibition above about 11%
NOD2 RIPK2 conf – NOD2-RIPK2 interaction inhibition confirmed; shares compounds with NOD2 RIPK2 PPI; CHO cells, NOD2-RIPK2 BLA complementation, CCF4 FRET; inhibition, % at 4.98 µM; 70% of 1,200 active; AID 624370;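 active = mean inhibition across replicates above a set limit taken from the earlier primary screen, cut at about 21% in these data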;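 note: 0% = DMSO-only wells and the high end = clavulanate BLA-blocked wells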
BLA counter-2 – hits BLA reporter in NOD2-RIPK2 inhibitor counterscreen; shares compounds with NOD2 RIPK2 PPI; CHO BLA reporter, CCF4 FRET ratio; inhibition, % at 4.98 µM; 57% of 1,200 active; AID 624371;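 active = mean inhibition above the low-control mean inhibition plus three low-control SD, cut at about 11% in these data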;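 note: 0% = DMSO only wells and 100% = clavulanate high control wells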
Starred values were filed as active, the others as inactive; ? = inconclusive; nt = no result given. Hits are enriched below; roughly 1.6% of the tested compounds scored in any of these assays.

SMILES	Lipid droplet	TLR9-MyD88 block	NOD2 RIPK2 PPI	TLR4 MyD88 comp	SR-BI uptake up	SR-BI HDL uptake	TLR9-MyD88 cf	BLA counter-1	TLR9 CHO cytotox	others
COc1ccc(Nc2nc(C(=O)NCCCN3CCOCC3)cs2)cc1	nt	3.9	1.4	-7.9	-0.5	0.5	nt	nt	nt
O=C(N/N=C/c1cccs1)[C@H]1C[C@@H]1c1ccccc1	-9.6	-3.2	-4.7	-15.1	20.3	-20.3	nt	nt	nt
O=Nc1c(O)n(Cc2cccc(Cl)c2)c2ccccc12	nt	26.5*	20.1	3.9	18.8	-18.8	18.0	15.8	14.4*
O=C(CN1C(=O)NC2(CCCCC2)C1=O)Oc1ccc2c(C(F)(F)F)cc(=O)oc2c1	nt	42.7*	67.2*	nt	13.0	-13.0	35.6*	40.3	-1.7	NOD2 RIPK2 conf=62.7*;BLA counter-2=66.6*
COC(=O)c1cc(NC(C)=O)ccc1N1CCOCC1	8.7	6.0	-9.6	7.1	-9.6	9.6	nt	nt	nt
Nc1ccc2nc3c(=O)n(C4CCCCC4)c(=O)[nH]c3nc2c1	-5.9	35.4*	40.9*	nt	nt	nt	17.8	22.6	1.1	NOD2 RIPK2 conf=59.2*;BLA counter-2=66.1*
COc1ccc(/C=C2\C(=O)NC(=O)c3ccccc32)cc1OC	nt	31.4*	-5.2	nt	7.3	-7.3	54.2*	58.0*	25.7*
Cc1ccc(-n2nc3c(c2NC(=O)c2c(F)cccc2Cl)CS(=O)(=O)C3)cc1C	2.2	22.0*	20.7	nt	-3.0	3.0	10.8	16.0	4.2
CCOC(=O)c1sc(-c2ccc(C(F)(F)F)cc2)nc1O	2.3	27.7*	24.8*	nt	-7.6	7.6	13.7	18.3	0.0	NOD2 RIPK2 conf=65.3*;BLA counter-2=66.5*
COc1ccc(-c2csc(/C=C/c3ccc4c(c3)OCO4)n2)cc1OC	-3.2	-2.2	-19.9	-4.8	-11.8	11.8	nt	nt	nt
CCN(CC)c1ccc(/C=C/C(=O)C2C(=O)C=C(C)OC2=O)cc1 (stereo unspecified)	4.9	21.1*	22.9*	17.7	15.3	-15.3	36.2*	38.0	10.7*	NOD2 RIPK2 conf=27.7*;BLA counter-2=47.2*
CCC1(O)C(=O)OCc2c1cc1n(c2=O)Cc2cc3cc(O)ccc3nc2-1 (stereo unspecified)	nt	29.5*	26.0*	nt	13.4	-13.4	18.6	20.5	63.3*	NOD2 RIPK2 conf=42.4*;BLA counter-2=33.5*
CCN(CC)c1ccc(/C=C/c2cc(-c3ccccc3)c3ccccc3n2)cc1	12.0	55.0*	69.3*	nt	-52.1	52.1	70.1*	80.2*	4.9	NOD2 RIPK2 conf=80.5*;BLA counter-2=86.1*
COc1ccc(C2=CC(c3ccc(C)cc3)n3nnnc3N2)cc1 (stereo unspecified)	nt	25.9*	26.9*	7.5	-1.4	1.4	4.6	7.1	-1.6
Cc1ccc(S(=O)(=O)N2CCN(CC(O)c3ccccc3)CC2)cc1C (stereo unspecified)	20.9	6.5	-1.7	-1.6	8.8	-8.8	nt	nt	nt
CCCC(=O)NC1=C(Cl)C(=O)c2ccccc2C1=O	nt	36.6*	70.6*	nt	21.6	-21.6	61.4*	6.5	98.9*	NOD2 RIPK2 conf=90.0*;BLA counter-2=29.5*
COc1cccc(NC(=O)c2nc(S(C)(=O)=O)ncc2Cl)c1	-3.6	44.8*	73.7*	nt	-2.5	2.5	42.3*	32.7	99.9*	NOD2 RIPK2 conf=66.6*;BLA counter-2=32.2*
CC(=O)Oc1ccc(-c2cc3c(OC(C)=O)cc(OC(C)=O)cc3oc2=O)cc1	nt	37.0*	41.5*	nt	-6.6	6.6	22.9*	25.7	3.4	NOD2 RIPK2 conf=52.9*;BLA counter-2=56.9*
Cc1cc(/C=C(\C#N)c2nc3ccccc3[nH]2)c(C)n1C	29.8	-4.0	-4.2	-16.8	-27.6	27.6	nt	nt	nt
N#Cc1cccc(NC(=O)COC(=O)CCc2nc3ccccc3c(=O)[nH]2)c1	29.7	21.3*	-5.5	-11.5	7.1	-7.1	-1.1	-0.2	-2.1
CCOc1ccc2noc3c2c1C(=O)c1ccccc1-3	-12.6	-11.5	-3.6	-2.3	-1.5	1.5	nt	nt	nt
CCCCN(C=O)c1c(CC)nc2c(OCc3ccc(Cl)cc3)cccn12	nt	nt	7.8	nt	nt	nt	nt	nt	nt
O=c1c(Cl)c(Cl)cnn1Cc1nnc(-c2ccccc2Br)o1	2.0	21.0*	27.0*	11.2	6.4	-6.4	29.2*	14.4	100.8*	NOD2 RIPK2 conf=45.5*;BLA counter-2=10.7*
Cc1ccc(-n2c(N)c(-c3nc4ccccc4n3C)sc2=S)cc1	-14.4	-8.7	3.4	-12.0	-52.6	52.6	nt	nt	nt
CCN1CCN(c2nc(N(C)c3ccccc3)nc(N)c2[N+](=O)[O-])CC1	10.0	-1.8	-15.1	nt	-12.1	12.1	nt	nt	nt
SMILES	Lipid droplet	TLR9-MyD88 block	NOD2 RIPK2 PPI	TLR4 MyD88 comp	SR-BI uptake up	SR-BI HDL uptake	TLR9-MyD88 cf	BLA counter-1	TLR9 CHO cytotox	others
Nn1c(SCC(=O)NC(=O)Nc2ccc3c(c2)OCCO3)nnc1C1CC1	4.1	-0.9	-2.6	4.2	5.4	-5.4	nt	nt	nt
NC(=O)N/N=C\c1cc(Br)ccc1O	?	-5.5	5.2	-3.1	15.0	-15.0	nt	nt	nt
CCCNC(=O)c1nnsc1S(=O)c1ccc(Cl)cc1 (stereo unspecified)	0.5	48.2*	80.3*	9.3	-9.4	9.4	48.7*	4.0	100.4*	NOD2 RIPK2 conf=85.1*;BLA counter-2=24.8*
O=c1c(Br)ccc(Br)cc1Br	nt	65.5*	85.3*	nt	-34.9	34.9	68.5*	39.3	98.2*	NOD2 RIPK2 conf=100.9*;BLA counter-2=47.8*
COc1ccccc1CNC(=O)CN1C(=O)c2cccc(N)c2C1=O	32.3	36.5*	30.9*	nt	5.6	-5.6	14.5	19.9	9.8	NOD2 RIPK2 conf=45.5*;BLA counter-2=49.3*
OCCN(CCO)c1nc(N2CCCCC2)c2nc(N(CCO)CCO)nc(N3CCCCC3)c2n1	33.9	25.3*	36.3*	9.7	7.6	-7.6	16.4	20.2	1.8	NOD2 RIPK2 conf=47.1*;BLA counter-2=51.1*
Cc1cccc(C(C)C)c1NC(=O)c1c(-c2ccccc2)noc1C	-1.2	-6.7	-2.7	nt	14.9	-14.9	nt	nt	nt
O=C1C=CC(=O)N1Cc1ccncc1	nt	0.7	-2.0	nt	1.1	-1.1	nt	nt	nt
Cc1ccccc1Nc1cccc2nonc12	24.7	45.9*	40.7*	22.7	-3.3	3.3	22.3*	27.6	-2.2	NOD2 RIPK2 conf=53.4*;BLA counter-2=56.7*
O=C(CN1C(=O)NC2(CCCC2)C1=O)Nc1cc(S(=O)(=O)N2CCCCC2)ccc1Cl	nt	-4.9	5.9	nt	10.3	-10.3	nt	nt	nt
